Activity calls are given as the source filed them.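 Rule for the calls, unless noted: active = visual image review flags a hit and inhibition of aggregation exceeds 20%; inconclusive = visual hit but inhibition at or below 20%; inactive = no hit on visual image review.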
How the values were obtained:
[1] = inhibitors of TNFa-induced NFkB p65 translocation, primary screen, imaging, HUVEC, MLSMR starter and 10KST1 sets (AID 438;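 active = inhibition above 20% together with a positive visual image hit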;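 note: compound added about 3h40 before a 20 min TNFalpha stimulation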;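 for inhibition: signal is the nuclear over cytoplasmic p65 intensity ratio per well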); conditions: HUVEC TNFa-induced p65 nuclear translocation; cell count: measured here: nuclei count (cytotoxicity indicator), at 2.08 µM; inhibition: at 2 µM, stronger effect = higher value, 0% TNFa-plus-vehicle, 100% no-TNFa wells
[2] = reduction of polyQ htt aggregates in cells – imaging, exon1htt(103Q)mCFP cells, high-content imaging, primary screen (AID 483); conditions: exon1htt(103Q)mCFP cell line, aggregate imaging, at 2 µM; inhibition of aggregation: stronger effect = higher value; nuclei count: measured here: cell count, toxicity;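 note: compound exposure lasted 3 days before fixation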;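 for nuclei count: percent of the per-plate median nuclei count of sample wells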
[3] = endothelial E-selectin expression blockers – imaging, HUVEC, immunofluorescence, MLSMR starter and 10KST1 sets, primary screen (AID 487;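 active = visually confirmed hit in the image check and inhibition above 20%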;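 for inhibition: signal is fraction of cell area covered by stained E-selectin grains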;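 for nuclei count: 100% = median nuclei count of all wells on the same plate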); conditions: HUVEC TNFalpha-induced E-selectin immunofluorescence imaging, at 2 µM; inhibition: stronger effect = higher value; nuclei count: measured here: cell number, toxicity
[4] = biological target: Voltage-gated potassium channel subunit beta-2 (Rattus norvegicus) (UniProt P62483); assay: inhibitors of rat Kvbeta2 reductase activity – biochemical, NADPH fluorescence, primary screen (AID 622;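 active = fluorescence slope higher than the sample average by over 3 SD, cut at about -0.22 in these data, passing the limit was not always enough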;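 note: slope of raw intensity against log time taken from 70 to 1610 s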); conditions: recombinant KvBeta, 4-cyanobenzaldehyde reduction, at 10 µM, stronger effect = higher value
Chain of Voltage-gated potassium channel subunit beta-2 (Rattus norvegicus) (P62483 whole entry, looked up): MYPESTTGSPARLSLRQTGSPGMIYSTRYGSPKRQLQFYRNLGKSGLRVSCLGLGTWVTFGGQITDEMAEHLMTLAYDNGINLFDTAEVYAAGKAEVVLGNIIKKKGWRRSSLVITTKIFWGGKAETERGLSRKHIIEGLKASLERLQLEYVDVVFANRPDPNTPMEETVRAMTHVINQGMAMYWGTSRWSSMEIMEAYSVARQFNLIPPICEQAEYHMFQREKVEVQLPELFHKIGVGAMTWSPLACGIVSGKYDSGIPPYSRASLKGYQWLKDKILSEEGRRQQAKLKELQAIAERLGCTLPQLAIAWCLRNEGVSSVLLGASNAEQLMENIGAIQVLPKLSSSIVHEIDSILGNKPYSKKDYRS

[5] = biological target: Voltage-gated potassium channel subunit beta-2 (Rattus norvegicus) (UniProt P62483); assay: enhancers of rat Kvbeta2 NADPH turnover – biochemical, NADPH fluorescence, primary screen (AID 623;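 active = NADPH fluorescence slope more negative than the mean of all samples by about 3 SD, 99.7% confidence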;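 note: fluorescence intensity change per second fitted from 20 to 320 s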); conditions: Recombinant KvBeta, NADPH fluorescence decrease slope, 10 min; at 10 µM; stronger effect = lower value
[6] = biological target: Muscarinic acetylcholine receptor M4 (Homo sapiens) (UniProt P08173); assay: M4-linked GIRK flux change, two-sided – cell-based, HEK293 M4/GIRK, thallium flux, BTC-AM, M4 allosteric agonist project, primary screen (AID 625;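 active = fluorescence slope after compound addition differing from the mean of all tested samples at 99.7% confidence, mostly higher but some lower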;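 note: thallium influx through GIRK channels coupled to M4 in HEK293 cells with BTC-AM dye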); conditions: at 10 µM, actives lie on both sides
Chain of Muscarinic acetylcholine receptor M4 (Homo sapiens) (P08173 whole entry, looked up): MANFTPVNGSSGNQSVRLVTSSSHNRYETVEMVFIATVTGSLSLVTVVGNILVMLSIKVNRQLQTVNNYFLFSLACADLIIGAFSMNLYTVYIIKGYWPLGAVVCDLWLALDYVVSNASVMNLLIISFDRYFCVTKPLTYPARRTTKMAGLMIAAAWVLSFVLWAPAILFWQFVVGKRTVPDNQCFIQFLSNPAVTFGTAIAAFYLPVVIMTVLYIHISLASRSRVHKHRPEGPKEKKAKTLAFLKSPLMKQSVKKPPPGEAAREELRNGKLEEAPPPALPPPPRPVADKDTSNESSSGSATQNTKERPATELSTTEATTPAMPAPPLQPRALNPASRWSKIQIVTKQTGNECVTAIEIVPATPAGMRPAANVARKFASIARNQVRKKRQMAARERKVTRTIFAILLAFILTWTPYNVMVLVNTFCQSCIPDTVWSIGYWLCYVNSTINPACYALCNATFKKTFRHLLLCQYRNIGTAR
How it was run: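 Assay system: HEK293 cells with M4 receptor and GIRK channels / Controls: carbachol and DMSO controls / Schedule: 1 h dye loading, 2 min kinetic read / Technique: kinetic fluorescence with BTC-AM dye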

[7] = blockers of RIG-like receptor reporter activation – cell-based, Sendai virus stimulus, luciferase, 10K MLSCN set, TLR/RLR signaling modifier project, primary screen (AID 602276;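 active = inhibition at or above 50% at 10 µM; inactive = inhibition below 50%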;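 note: firefly luciferase from ISG56 promoter only with Renilla not read in this screen; 0% = Sendai virus plus DMSO and 100% = medium plus DMSO without virus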); conditions: HEK293 RL24 IRF3 luciferase reporter, at 10 µM, stronger effect = higher value
[8] = TLR3 IRF3 reporter activation blockers – cell-based, poly I:C stimulus, luciferase, 10K MLSCN set, primary screen (AID 602277;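 active = inhibition of the reporter signal at or above 50%; inactive = inhibition below 50%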); conditions: HEK293-TLR3 RL24 IRF3 luciferase reporter, at 10 µM, stronger effect = higher value

| SMILES | cell count [1] | inhibition [1] | inhibition of aggregation [2] | nuclei count [2] | inhibition [3] | nuclei count [3] | fluorescence slope [4] | NADPH fluorescence slope [5] | fluorescence slope [6] | inhibition [7] | inhibition [8] |
| --- | --- | --- | --- | --- | --- | --- | --- | --- | --- | --- | --- |
| O=C(CSc1nnc(Cn2cnc3ccccc32)o1)c1ccccc1 | 672 | 3% (inactive) | -1.5% (inactive) | 92.9% | 82.5% (inactive) | 52% | -0.464 (inactive) | -3.7e-05 (inactive) | 0.00662 (inactive) | 7.52% (inactive) | -3.02% (inactive) |
| Cn1c2ccccc2c2c(C(=O)NCCCN3CCCC3=O)cn(C3CCCCC3)c(=O)c21 | 592 | -17.5% (inactive) | -29.3% (inactive) | 112% | 20.1% (inactive) | 110% | -0.428 (inactive) | 3.4e-05 (inactive) | 0.00608 (inactive) | 9.9% (inactive) | 15.9% (inactive) |
| COc1cccc2cc(C(=O)n3ccc(C)n3)c(=O)oc12 | 297 | -8% (inactive) | -15.2% (inactive) | 93.5% | 10.9% (inactive) | 88.2% | -0.409 (inactive) | 1.2e-05 (inactive) | 0.00485 (inactive) | 13.4% (inactive) | 12.3% (inactive) |
| CCOCCCNc1ncnc2c1[nH]c1ccccc12 | 252 | 7.8% (inactive) | -7.5% (inactive) | 72.9% | -49.2% (inactive) | 109% | -0.513 (inactive) | -0.000137 (inactive) | 0.00341 (inactive) | -24.7% (inactive) | -100% (inactive) |
| O=C(c1nc2n(n1)C(c1ccc(Cl)cc1)C=C(c1ccccc1)N2)N1CCOCC1 (stereo not drawn) | 811 | -3.9% (inactive) | 10.6% (inactive) | 126% | 14.2% (inactive) | 110% | -0.0865 (active) | -1.6e-06 (inactive) | 0.00624 (inactive) | 9.43% (inactive) | -4.24% (inactive) |
| COc1cc(OC)cc(-c2nnc(Nc3nc4c(F)cccc4s3)o2)c1 | 345 | -3.8% (inactive) | 12% (inactive) | 84.3% | 28.3% (inactive) | 92.1% | -0.336 (inactive) | 7e-05 (inactive) | 0.0196 (active) | 17.6% (inactive) | 12.9% (inactive) |
| CCc1nnc(NC(=O)CSc2nnc(Cc3ccccc3)n2-c2ccc(OC)cc2)s1 | 680 | -13.4% (inactive) | 0.3% (inactive) | 102% | 52.3% (inactive) | 105% | -0.45 (inactive) | -5.9e-05 (inactive) | 0.00454 (inactive) | 10.9% (inactive) | 12% (inactive) |
| CCOC(=O)COc1ccc(S(=O)(=O)Nc2ccc3c(c2)OCO3)cc1 | 408 | 9.5% (inactive) | 3.4% (inactive) | 98.2% | -137% (inactive) | 115% | -0.588 (inactive) | -0.000101 (inactive) | 0.00399 (inactive) | 12.4% (inactive) | 19.9% (inactive) |
| c1ccc(-c2n[nH]c3ccccc23)cc1 | 708 | -3% (inactive) | 13.9% (inactive) | 116% | -13.1% (inactive) | 106% | -0.55 (inactive) | -5.6e-05 (inactive) | 0.00778 (inactive) | -14% (inactive) | -30% (inactive) |
| CCCCn1cnc2c(cnn2-c2ccc(Cl)cc2)c1=O | 342 | -16.3% (inactive) | -4.9% (inactive) | 102% | -72% (inactive) | 103% | -0.531 (inactive) | -2.1e-05 (inactive) | 0.00515 (inactive) | -48.5% (inactive) | -141% (inactive) |
| CCSc1nc2c(c(=O)n1CC)SC(C)C2 (stereo not drawn) | 224 | 2.8% (inactive) | 0.4% (inactive) | 92.4% | 8.4% (inactive) | 95% | -0.401 (inactive) | -0.000126 (inactive) | 0.00651 (inactive) | 7.34% (inactive) | 18.7% (inactive) |
| O=C(c1cnsn1)N1CCN(c2ccccn2)CC1 | 277 | 9.3% (inactive) | 4% (inactive) | 82.9% | 1.4% (inactive) | 95.4% | -0.45 (inactive) | -2.9e-05 (inactive) | 0.00527 (inactive) | 4.49% (inactive) | -0.785% (inactive) |
| COc1ccc(CN(C(=O)CNC(=O)c2ccco2)C(C(=O)NC2CCCC2)c2ccco2)cc1 (stereo not drawn) | 510 | 7.2% (inactive) | 3.1% (inactive) | 105% | -62.9% (inactive) | 123% | -0.592 (inactive) | -1.6e-05 (inactive) | 0.00679 (inactive) | -14.2% (inactive) | -26.3% (inactive) |
| Cc1ccc(NC(=O)c2ccc(NS(=O)(=O)c3c(C)noc3C)cc2)cc1C | 319 | -15.8% (inactive) | -9.9% (inactive) | 94.1% | -49.9% (inactive) | 110% | -0.48 (inactive) | -0.000226 (inactive) | 0.00475 (inactive) | 6.15% (inactive) | 9.64% (inactive) |
| CCn1cc(/C=C(/C#N)S(=O)(=O)c2ccccc2)cn1 | 593 | -10.9% (inactive) | 7% (inactive) | 75% | -61.5% (inactive) | 99.9% | -0.488 (inactive) | -9.1e-05 (inactive) | 0.00519 (inactive) | -4.56% (inactive) | -9.84% (inactive) |
| COCCn1c(=O)[nH]c2cc(C(=O)NCc3cccnc3)ccc2c1=O | 744 | 3.8% (inactive) | 7.4% (inactive) | 93.8% | 56.4% (active) | 102% | -0.302 (inactive) | -4.8e-05 (inactive) | 0.00755 (inactive) | 10.8% (inactive) | 13.4% (inactive) |
| N=c1sc2ccccc2n1-c1ccccc1 | 402 | 10.9% (inactive) | 14.5% (inactive) | 96.6% | -469% (inactive) | 114% | -0.583 (inactive) | -1.3e-05 (inactive) | 0.00638 (inactive) | 15.3% (inactive) | 14.4% (inactive) |
| O=C(Cn1nnc(-c2cccc(C(F)(F)F)c2)n1)NC(=O)NCc1ccco1 | 323 | 19.4% (inactive) | -17% (inactive) | 100% | 24.1% (inactive) | 101% | -0.44 (inactive) | -0.000353 (inactive) | 0.00673 (inactive) | -0.353% (inactive) | 5.76% (inactive) |
| Cc1ccc(S(=O)(=O)N2CCC(C(=O)N[C@@H](Cc3ccccc3)C(=O)O)CC2)cc1 | 332 | -14.4% (inactive) | 11.7% (inactive) | 99.8% | 41.9% (inactive) | 97.6% | -0.563 (inactive) | -4.9e-05 (inactive) | 0.00616 (inactive) | -10.7% (inactive) | -5.08% (inactive) |
| C/C(=N\O)c1ccc2c3c([nH]c2c1)CCCC3 | 364 | -1.9% (inactive) | 6.7% (inactive) | 87.1% | -78.7% (inactive) | 96.4% | -0.532 (inactive) | -3.8e-05 (inactive) | 0.006 (inactive) | -28% (inactive) | -111% (inactive) |
| COc1nc2ccc(C)cc2cc1-c1noc(-c2cccnc2)n1 | 243 | -0.9% (inactive) | 3.8% (inactive) | 62.9% | -71.7% (inactive) | 109% | -0.456 (inactive) | 3.8e-06 (inactive) | 0.0055 (inactive) | 6.17% (inactive) | -7.44% (inactive) |
| Cc1noc(C)c1S(=O)(=O)NCCN1CCN(c2ccccc2)CC1 | 413 | -5.2% (inactive) | -8.9% (inactive) | 118% | -42.6% (inactive) | 141% | -0.546 (inactive) | 4.8e-05 (inactive) | 0.0066 (inactive) | 12.9% (inactive) | 20.2% (inactive) |
| Cc1[nH]c(=O)[nH]c(=O)c1S(=O)(=O)Nc1ccc(Oc2ccccc2)cc1 | 638 | -3.2% (inactive) | -7.6% (inactive) | 117% | -25.8% (inactive) | 107% | -0.574 (inactive) | -2.9e-05 (inactive) | 0.00503 (inactive) | 19.8% (inactive) | 24.8% (inactive) |
| CC(C(=O)N1CCCCC1)n1ncn2cccc2c1=O (stereo not drawn) | 397 | -2.5% (inactive) | 0.4% (inactive) | 94.2% | -4.6% (inactive) | 97.4% | -0.595 (inactive) | -2.8e-05 (inactive) | 0.00463 (inactive) | 6.93% (inactive) | 98.3% (active) |
| COC(=O)c1nn(-c2ccc(-c3ccccc3)cc2)cc1O | 281 | 6% (inactive) | 14.9% (inactive) | 99.2% | 9.1% (inactive) | 111% | -0.493 (inactive) | -1.1e-05 (inactive) | 0.00465 (inactive) | 6.22% (inactive) | 7.64% (inactive) |
| COc1cccc(OCc2nc3c4cnn(-c5ccccc5)c4ncn3n2)c1 | 418 | -6.7% (inactive) | -8.8% (inactive) | 104% | -118% (inactive) | 110% | -0.576 (inactive) | 1.4e-05 (inactive) | 0.00593 (inactive) | 8.13% (inactive) | -16.4% (inactive) |
| Cc1ccc(N2CC(C(=O)Nc3ccc4c(c3)OCO4)CC2=O)cc1 (stereo not drawn) | 556 | -19.5% (inactive) | 18.6% (inactive) | 110% | -43.5% (inactive) | 120% | -0.567 (inactive) | -4.3e-05 (inactive) | 0.00603 (inactive) | 14.2% (inactive) | 21.6% (inactive) |
| CC(=O)c1ccc(NC(=O)c2noc3c2CCCCC3)cc1 | 214 | 2.3% (inactive) | -0.6% (inactive) | 108% | -10.4% (inactive) | 118% | -0.512 (inactive) | -6e-05 (inactive) | 0.00493 (inactive) | -32.5% (inactive) | -114% (inactive) |
